The test system of one experiment is Mus musculus. The experiment can be described thus: Effective dose for the inhibition of acetylcholine induced mouse abdominal contriction was determined in vivo. The format is functional. The settings on record: Abdomen. The method, boiled down: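 Mouse abdominal constriction induced by acetylcholine. Compounds given sc in saline vehicle. ED50 reported in mg/kg sc, with 95% confidence limits, or both values where only two determinations were made.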

For experiment [1], the species on record is Oryctolagus cuniculus. The experiment can be described thus: In vitro antagonist affinity constant was measured on rabbit vas deferens. The class given is functional.
Experiment [2] in a line: (§1) In vitro inhibitory activity against opioid receptor in Guinea pig ileum. The format is functional, tissue-based.
Experiment [3] concerns the target Opioid receptors; mu/kappa/delta. The experiment is described as §1. The class given is tissue-based, Cavia porcellus.
Experiment [4] deals with Mu-type opioid receptor (Cavia porcellus) (UniProt P97266). Kind of experiment: Dose ratio IC50 after beta-FNA (10e-6 M) 30 min pretreatment on guinea pig ileum and IC50 before beta-FNA treatment against opioid receptor mu in guinea pig ileum. The class given is tissue-based.
Experiment [5] is filed under the species Oryctolagus cuniculus. The experiment can be described thus: In vitro antagonist affinity constant was measured on rabbit vas deferens AT 10e-6 M concentration. The class given is functional.

Results on 21 molecules are retold here after ChEMBL document CHEMBL1126023, “Synthesis, antinociceptive activity, and opioid receptor profiles of substituted trans-3-(decahydro- and octahydro-4a-isoquinolinyl)phenols” (J Med Chem, 1992).

Mu-type opioid receptor (Cavia porcellus), sequence (P97266 whole entry): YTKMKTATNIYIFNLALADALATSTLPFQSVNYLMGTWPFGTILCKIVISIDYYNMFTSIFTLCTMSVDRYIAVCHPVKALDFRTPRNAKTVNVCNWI

In the experiment on Mus musculus, `C=C1C[C@H](C)[C@H]2CN(CC3CC3)CCC2(c2cccc(O)c2)C1` (some centres not stated) had a 50% effective dose (ED50) of 3.3 mg/kg. Further, in the experiment listed under Oryctolagus cuniculus [1], the negative-log KB (pKB) worked out at 4.8.

`CC[C@@]12CCN(CC3CC3)C(C(=O)c3ccc(O)cc31)[C@@H]2C` [ETHYLKETOCYCLAZOCINE] yielded an IC50 in experiment [2] of 0.5 nM. In the experiment on Mus musculus, this molecule gave an ED50 of 0.08 mg/kg.

`Oc1cccc(C23CC=CC[C@H]2CN(CC2CCC2)CC3)c1` (some centres not stated) displayed an ED50 with Mus musculus of 0.39 mg/kg. Moreover, in experiment [3], the IC50 was determined as 60 nM. Moreover, the Dose ratio in experiment [4] came out at 14.7. Also, the negative logarithm of the KB (pKB) in the experiment listed under Oryctolagus cuniculus [1] stood at 5.7.

Molecule `C=CCN1CCC2(c3cccc(O)c3)CC=CC[C@H]2C1` (some centres not stated) showed an ED50 in the experiment on Mus musculus of 1.91 mg/kg. In the experiment filed under Oryctolagus cuniculus [1], this molecule gave a negative-log KB (pKB) of 5.6.

In turn, `CN1CC[C@]23c4c5ccc(O)c4O[C@H]2[C@@H](O)C=C[C@H]3[C@H]1C5` [MORPHINE] yielded a median effective dose (ED50) in the experiment on Mus musculus of 0.47 mg/kg.

As to `C=CCN1CCC2(c3cccc(O)c3)CC(=C)CC[C@H]2C1` (some centres not stated), the median effective dose (ED50) in the experiment with Mus musculus turned out to be 0.55 mg/kg. Also, in experiment [3], the IC50 was determined as 140 nM. Besides, in experiment [4], the Dose ratio turned out to be 3.3. Moreover, the pKB in the experiment listed under Oryctolagus cuniculus [1] is 5.5.

As to `C=C1CCC2(c3cccc(O)c3)CCN(CC3CCC3)C[C@@H]2C1` (some centres not stated), the 50% effect level in the experiment with Mus musculus (ED50) was put at a dose of 1.06 mg/kg. In the experiment filed under Oryctolagus cuniculus [1], this molecule registered a negative logarithm of the KB (pKB) of 5.3.

Molecule `O=C1CCC2(c3cccc(O)c3)CCN(CC3CC3)C[C@@H]2C1` (some centres not stated) returned an ED50 in the experiment on Mus musculus above 10 mg/kg.

As to `Oc1cccc(C23CC[C@H](O)C[C@H]2CN(CC2CCC2)CC3)c1` (some centres not stated), in the experiment on Mus musculus, the 50% effective dose (ED50) is above 10 mg/kg.

Molecule `C=C1CCC2(c3cccc(O)c3)CCN(CC3CC3)C[C@@H]2C1` (some centres not stated) came in with an ED50 in the experiment with Mus musculus of 1.3 mg/kg. In the experiment listed under Oryctolagus cuniculus [1], this molecule registered a pKB of 5.8.

`Oc1cccc(C23CC[C@H](O)C[C@H]2CN(CC2CC2)CC3)c1` (some centres not stated): in the experiment with Mus musculus, the ED50 is above 10 mg/kg.

On to `C=C1CC[C@H]2CN(CC3CC3)CCC2(c2cccc(O)c2)C1` (some centres not stated), for which the ED50 with Mus musculus came to 0.17 mg/kg. In experiment [3], this molecule had a half-maximal inhibitory concentration (IC50) of 15 nM. For the same molecule, the Dose ratio in experiment [4] is 1.7. The molecule further gave a pKB in the experiment filed under Oryctolagus cuniculus [1] of 6.3.

With `Oc1cccc(C23CCCC[C@H]2CN(CC2CC2)CC3)c1` (some centres not stated), in the experiment with Mus musculus, the ED50 was 1.09 mg/kg. This molecule returned a 50% inhibitory concentration (IC50) in experiment [3] of 150 nM. In addition, the Dose ratio in experiment [4] is 2.8. Moreover, testing at 1 µM in the experiment listed under Oryctolagus cuniculus [5] gave an inhibition of 24%.

The molecule `O=C1CC[C@H]2CN(CC3CC3)CCC2(c2cccc(O)c2)C1` (some centres not stated) yielded a median effective dose (ED50) in the experiment on Mus musculus of 1.6 mg/kg. Also, the IC50 in experiment [3] was found to be 120 nM. In addition, the Dose ratio in experiment [4] came to 1.4. Besides, in the experiment listed under Oryctolagus cuniculus [1], the pKB stood at 6.1.

In the experiment on Mus musculus, `C=C1CC[C@H]2CN(C)CCC2(c2cccc(O)c2)C1` (some centres not stated) returned an ED50 of 0.18 mg/kg. This molecule gave a half-inhibitory concentration (IC50) in experiment [3] of 60 nM. Besides, the Dose ratio in experiment [4] came to 22. In the experiment listed under Oryctolagus cuniculus [1], this molecule yielded a pKB of 5.9.

As to `C=C1C[C@@H](C)[C@H]2CN(CC3CC3)CCC2(c2cccc(O)c2)C1` (some centres not stated), the 50% effect level in the experiment on Mus musculus (ED50) was put at a dose of 0.05 mg/kg. The molecule further showed an IC50 in the experiment filed under Oryctolagus cuniculus [1] of 28000 nM.

As to `CN1CCC2(c3cccc(O)c3)CC=CC[C@H]2C1` (some centres not stated), in the experiment with Mus musculus, the ED50 is 0.5 mg/kg. In experiment [3], this molecule had an IC50 of 130 nM. The Dose ratio in experiment [4] was above 30. In addition, the pKB in the experiment filed under Oryctolagus cuniculus [1] worked out at 5.4.

For `Oc1cccc(C23CC=CC[C@H]2CN(CC2CC2)CC3)c1` (some centres not stated), in the experiment on Mus musculus, it took a dose of 0.53 mg/kg to reach the 50% effect level (ED50). For the same molecule, the IC50 in experiment [3] came out at 90 nM. In addition, the Dose ratio in experiment [4] was 2.3.

In the experiment on Mus musculus, `Oc1cccc(C23C=C[C@H](O)C[C@H]2CN(CC2CC2)CC3)c1` (some centres not stated) had an ED50 above 10 mg/kg. In the experiment filed under Oryctolagus cuniculus [1], this molecule displayed a negative logarithm of the KB (pKB) of 5.6.

With `C=C1CC[C@H]2CN(CC3CCC3)CCC2(c2cccc(O)c2)C1` (some centres not stated), the 50% effective dose (ED50) with Mus musculus was determined as 0.23 mg/kg. In the experiment listed under Oryctolagus cuniculus [1], this molecule had a pKB of 5.3.

Turning to `O=C1CCC2(c3cccc(O)c3)CCN(CC3CCC3)C[C@@H]2C1` (some centres not stated), the median effective dose (ED50) in the experiment with Mus musculus is above 10 mg/kg.

What is called ED50 is the dose at which the effect has come halfway, by size or by number of responders. Lower therefore signals greater potency. The term pKB denotes the KB on a negative log10 scale, so that one unit is a factor of ten. A lower pKB goes with a high KB. A word on the IC50: it is the concentration that gives 50% inhibition. Lower therefore signals greater potency in that assay. By inhibition is commonly meant how much of the control response was suppressed.
